IMP-1 inhibitor = inhibitors of Pseudomonas aeruginosa IMP-1 metallo-beta-lactamase. purified IMP-1, nitrocefin hydrolysis, epi-absorbance fluorescence. inhibition, % at 5.6 µM. hit rate 0.45% among 290,000. AID 1556;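 active = inhibition above the mean plus 3 SD of all compounds in the same screening run, cut at about 4.5% in these data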
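assay system = purified recombinant IMP-1 metallo-beta-lactamase enzyme | schedule = 15 min preincubation plus 25 min reaction at 25 °C | signal = Epi-absorbance fluorescence, 480 nm excitation, 530 nm emission | read-out basis = percent inhibition from optical density relative to buffer-blank wells | controls = IMP-1 with DMSO as 0%, enzyme-free DMSO as 100%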
HCV NS3 hel inh = blocks Hepatitis C virus NS3 helicase unwinding. hit rate 0.56% among 290,000. NS3 helicase DNA unwinding, Cy5 molecular beacon fluorescence. inhibition, % at 10.9 µM. AID 1800;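 active = inhibition above the mean of all tested compounds plus 3 SD, set per campaign, cut at about 35% in these data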
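assay system = NS3 helicase fragment of HCV | buffer or medium = MOPS pH 6.5, MgCl2, DTT, Tween20, BSA | timing = 60 min unwinding reaction at 25 °C after ATP addition | signal = Cy5 beacon fluorescence read at start and 1 h | read-out basis = % inhibition of unwinding | control set = low DMSO, high thioflavine S at 110 µM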
core dimer inh = HCV core protein dimerization inhibition. TR-FRET GST/Flag-core106 dimerization, 1536-well. hit rate 0.33% among 300,000. inhibition, % at 5 µM;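 active = inhibition above the mean of all tested compounds plus 3 SD, set per screening campaign, cut at about 45% in these data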
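Material: GST/Flag-tagged HCV core106 proteins. Incubation: 4 h, 22.5 °C incubation. Read-out basis: inhibition (%) from 671 over 617 nm ratio. Measured by: TR-FRET, excitation 340 nm, emission 617 and 671 nm.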
VIM-2 inhibitor = blocks Pseudomonas aeruginosa VIM-2 metallo-beta-lactamase | purified VIM-2, nitrocefin hydrolysis, epi-absorbance fluorescence | inhibition, % at 5.6 µM | hit rate 0.89% among 290,000;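 active = inhibition above the mean of all tested compounds plus 3 SD, cutoff set per screening run, cut at about 7.5% in these data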;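 note: red hydrolysis product quenches plate fluorescence so inhibitors raise well fluorescence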
PHOSPHO1 block = inhibitors of human PHOSPHO1 phosphatase | Q8TCT1 | AID 1565 | inhibition, % at 13.3 µM | hit rate 1.1% among 290,000 | recombinant PHOSPHO1, absorbance phosphatase assay; in the data active = inhibition above about 60%
Target sequence (Q8TCT1 whole entry, looked up): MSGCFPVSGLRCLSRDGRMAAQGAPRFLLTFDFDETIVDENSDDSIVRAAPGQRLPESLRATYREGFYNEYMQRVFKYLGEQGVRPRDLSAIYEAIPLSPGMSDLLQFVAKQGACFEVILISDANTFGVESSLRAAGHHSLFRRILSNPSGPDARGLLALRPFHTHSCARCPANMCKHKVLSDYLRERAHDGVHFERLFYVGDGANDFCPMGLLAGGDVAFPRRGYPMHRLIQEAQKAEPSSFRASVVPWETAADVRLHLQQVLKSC
SUMO HTRF inh = blocks human SUMOylation mediated by UBC9; P63279; HTRF SUMOylation assay, SAE1/SAE2 + UBC9, in vitro; inhibition, % at 35 µM; hit rate 0.36% among 290,000; AID 2006; in the data active = inhibition above about 50%, passing the limit was not always enough
Target sequence (P63279 whole entry, looked up): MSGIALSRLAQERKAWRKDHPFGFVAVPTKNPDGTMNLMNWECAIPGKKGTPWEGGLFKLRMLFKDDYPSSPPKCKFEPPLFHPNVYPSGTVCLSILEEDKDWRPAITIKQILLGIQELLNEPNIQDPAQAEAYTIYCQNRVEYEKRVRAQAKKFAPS
Of the large screens only hits and unclear results are named; the others gave an inactive call. Hits are enriched below; roughly 3.1% of the tested compounds scored in any of these assays.

N#CC1CCN(C(=O)c2ccc3c(Cl)c4c(nc3c2)CCCC4)CC1	none
CCCCN1C(=O)C2(NNc3ccccc3O2)c2ccccc21 (stereo unspecified)	PHOSPHO1 block 73
COc1ccc(CCNC(=O)c2cc(-c3ccncc3)nc3ccc(S(=O)(=O)N4CCOCC4)cc23)cc1OC	none
CCOc1ccc(C(c2nnnn2C(C)(C)C)N2CCN(C(=O)c3ccco3)CC2)cc1 (stereo unspecified)	none
CN(C)c1ccc(NC(=O)COC(=O)CCC(=O)c2ccc(F)cc2)cc1	PHOSPHO1 block 100
CN(CCc1ccccn1)C1CCCN(S(=O)(=O)c2ccc(F)c(Cl)c2)C1 (stereo unspecified)	none
O=C(CSc1nc2ccccc2s1)NNC(=S)Nc1ccccc1	VIM-2 inhibitor 9.7
COc1cc(/C=C2\SC(=O)N(c3cccc(Cl)c3)C2=O)cc([N+](=O)[O-])c1O	SUMO HTRF inh 82.0 (no result: core dimer inh)
COc1cccc(/C=N/NC(=O)c2nc(-c3ccccc3)cc(-c3ccccc3)n2)c1	core dimer inh 50
Cc1cc(NC(=O)CSc2nnc(-c3cccnc3)n2C)no1	none
COc1cc(N(C)C)c([N+](=O)[O-])cc1C(=O)N1CCOCC1	none
CSc1ccc(CC(=O)N2CCC(n3nccc3NC(=O)C3CC3)CC2)cc1	none
CCSc1ccccc1C(=O)NC1CCCCC1	none
Cc1cc(NC(=O)Nc2cc(F)ccc2F)no1	none
Cc1ccc(-n2c(-c3cn(C)nc3C)n[nH]c2=S)cc1	VIM-2 inhibitor 8.9
Cn1c(SCC(=O)c2cc3ccccc3o2)nnc1-c1ccccc1	none
CCN(CC(=O)NCc1cccs1)C(=O)c1ccc(NS(=O)(=O)c2ccc(F)cc2)cc1	none (no result: IMP-1 inhibitor, HCV NS3 hel inh, VIM-2 inhibitor, PHOSPHO1 block, SUMO HTRF inh)
CCc1cc(=O)oc2c(C)c(OCC(=O)NCCCN3CCOCC3)ccc12	none
O=C(NCc1ccccc1)C(c1ccncc1)N(C(=O)c1ccccn1)c1ccccc1 (stereo unspecified)	none
CN(C)c1nc(N)nc(Cn2ccnc2)n1	VIM-2 inhibitor 8.8
COc1ccc(CCC(=O)Nc2nc(-c3ccncc3)cs2)cc1	none
CCC(=O)NC1=C(Cl)C(=O)C(NC(=O)CC)=C(Cl)C1=O	SUMO HTRF inh 76 (no result: core dimer inh)
COc1ccc(/C=N/NC(=O)C(N)=O)c(OC)c1OC	IMP-1 inhibitor 8.4
Cc1ccc(/C=C(\CCC(=O)O)c2nc3ccccc3s2)cc1[N+](=O)[O-]	VIM-2 inhibitor 8.8
Cc1cc(C)c(C(=O)Nc2ccc(Br)c(C(F)(F)F)c2)c(C)c1	none
COc1cc(C2c3sc(=O)[nH]c3SC3C4CCC(C4)C23)ccc1O (stereo unspecified)	VIM-2 inhibitor 8.8
CCOC(=O)C1=C(COC(=O)c2ccc(OC)c(OC)c2OC)NC(=O)NC1C (stereo unspecified)	none (no result: IMP-1 inhibitor, HCV NS3 hel inh, VIM-2 inhibitor, PHOSPHO1 block, SUMO HTRF inh)
COc1ccc(N2C(=O)[C@@H]3[C@H](C2=O)[C@H](C(=O)c2ccc(OC(C)=O)cc2)N2N=CC=C[C@@H]32)cc1	core dimer inh 46.1
Cc1nc2ccc(S(=O)(=O)NCC(=O)NCCc3ccc(Cl)cc3)cc2s1	PHOSPHO1 block 70
COc1ccc(OC)c(C2Nc3c(Cl)ccc(C(=O)O)c3C3C=CCC32)c1 (stereo unspecified)	IMP-1 inhibitor 10.8
CCC1CSC(=Nc2ccc(C)cc2)N1C(=O)CN1C(=O)NC2(CCCC2)C1=O (stereo unspecified)	none (no result: PHOSPHO1 block)
N#Cc1c(SCc2cccc(Cl)c2)sc(C(=O)c2ccccc2)c1N	PHOSPHO1 block 62
O=C(NNC(=O)c1ccccc1OCc1ccccc1Cl)c1csc(N2CCOCC2)n1	none
O=C(N/N=C/c1ccc([N+](=O)[O-])o1)c1cc(-c2ccc(-c3ccccc3)cc2)nc2ccccc12	core dimer inh 67, SUMO HTRF inh 62
Oc1ccccc1CNc1cccc2cccnc12	SUMO HTRF inh 76
Cc1ccc(OCC(=O)Nc2oc(-c3ccccc3)c(-c3ccccc3)c2C#N)cc1	core dimer inh 47 (no result: PHOSPHO1 block, SUMO HTRF inh)
N#C/C(=C/c1ccccc1)C(=O)NCc1ccccc1	PHOSPHO1 block 64.3
Oc1ccc(CNc2ccccc2F)c2cccnc12	PHOSPHO1 block 97
O=c1oc2ccccc2cc1-c1nc(-c2cccs2)cs1	none
NC(=O)C1CCN(CC(=O)NC2CCCc3ccccc32)CC1 (stereo unspecified)	none
